Laboratory results as given in ChEMBL document CHEMBL1275556, “High prevalence of plasmid-mediated quinolone resistance genes qnr and aac(6')-Ib-cr in clinical isolates of Enterobacteriaceae from nine teaching hospitals in China” (2008).
Converted amounts (≈) assume the structure as drawn.

Assays:
Enterobacter cloacae [1] = assay: Antimicrobial activity against aac(6')-Ib-cr-negative Enterobacter cloacae GZ51 harboring qnrA gene by agar dilution method; format: functional
Citrobacter freundii [2] = assay: Antimicrobial activity against aac(6')-Ib-cr-positive Citrobacter freundii JS33 harboring GyrA T83I mutant, wild-type ParC, GyrB, qnrA and qnrB genes by agar dilution method; format: functional
In short: (§1)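 MICs were determined by the CLSI agar dilution method (M7-A7) and interpreted against CLSI M100-S17 breakpoints.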

Enterobacter cloacae [3] = assay: Antimicrobial activity against aac(6')-Ib-cr-negative Enterobacter cloacae WH42 harboring wild-type GyrA, ParC, GyrB and qnrA genes by agar dilution method; format: functional
Klebsiella pneumoniae [4] = assay: Antimicrobial activity against aac(6')-Ib-cr-positive Klebsiella pneumoniae SY26T harboring wild-type GyrA, ParC, GyrB and qnrB genes by agar dilution method; format: functional
In short: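 Transconjugants were made by conjugating a qnr/aac(6')-Ib-cr donor with azide-resistant E. coli J53. MICs were read by CLSI agar dilution (M7-A7) and interpreted per M100-S17.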

Citrobacter freundii [5] = assay: Antimicrobial activity against aac(6')-Ib-cr-positive Citrobacter freundii TJ15T harboring wild-type GyrA, ParC, GyrB genes by agar dilution method; format: functional; in short: as §1
Enterobacter cloacae [6] = assay: Antimicrobial activity against aac(6')-Ib-cr-negative Enterobacter cloacae GZ51T harboring qnrA gene by agar dilution method; format: functional
Escherichia coli [7] = assay: Antimicrobial activity against aac(6')-Ib-cr-positive Escherichia coli FJ3T harboring wild-type GyrA, ParC, GyrB and qnrB genes by agar dilution method
Enterobacter cloacae [8] = assay: Antimicrobial activity against aac(6')-Ib-cr-negative Enterobacter cloacae GZ47T harboring qnrB gene by agar dilution method; format: functional
Klebsiella pneumoniae [9] = assay: Antimicrobial activity against aac(6')-Ib-cr-positive Klebsiella pneumoniae JN41 harboring GyrA S83I, ParC S80I mutant, wild-type GyrB and qnrB genes by agar dilution method; format: functional
In short: (§2)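 MICs were determined on clinical isolates by CLSI agar dilution (M7-A7) and interpreted against CLSI M100-S17 breakpoints.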

Klebsiella pneumoniae [10] = assay: Antimicrobial activity against aac(6')-Ib-cr-positive Klebsiella pneumoniae GZ40 harboring GyrA S83I, ParC S80I mutant, wild-type GyrB and qnrB genes by agar dilution method; format: functional; in short: as §1
Citrobacter freundii [11] = assay: Antimicrobial activity against aac(6')-Ib-cr-negative Citrobacter freundii JN64T harboring qnrA gene by agar dilution method; format: functional; in short: as §1
Klebsiella pneumoniae [12] = assay: Antimicrobial activity against aac(6')-Ib-cr-positive Klebsiella pneumoniae GZ40T harboring qnrB gene by agar dilution method
Enterobacter cloacae [13] = assay: Antimicrobial activity against aac(6')-Ib-cr-positive Enterobacter cloacae FJ63T harboring qnrS gene by agar dilution method; format: functional
Citrobacter freundii [14] = assay: Antimicrobial activity against aac(6')-Ib-cr-positive Citrobacter freundii JN1T by agar dilution method; format: functional; in short: as §1
Citrobacter freundii [15] = assay: Antimicrobial activity against aac(6')-Ib-cr-positive Citrobacter freundii TJ15 harboring GyrA T83I, ParC S80I mutant, wild-type GyrB, qnrB genes by agar dilution method; format: functional; in short: as §1
Citrobacter freundii [16] = assay: Antimicrobial activity against aac(6')-Ib-cr-positive Citrobacter freundii JN1 harboring GyrA T83I, ParC S80I mutant, wild-type GyrB and qnrA genes by agar dilution method; format: functional; in short: as §1
Citrobacter freundii [17] = assay: Antimicrobial activity against aac(6')-Ib-cr-positive Citrobacter freundii JS33T harboring qnrA gene by agar dilution method; format: functional; in short: as §1
Klebsiella pneumoniae [18] = assay: Antimicrobial activity against aac(6')-Ib-cr-negative Klebsiella pneumoniae SY22 harboring GyrA S83I, ParC S80I mutant, wild-type GyrB and qnrS genes by agar dilution method; format: functional; in short: as §1
Klebsiella pneumoniae [19] = assay: Antimicrobial activity against aac(6')-Ib-cr-positive Klebsiella pneumoniae SY26 harboring GyrA S83I, ParC S80I mutant, wild-type GyrB and qnrB genes by agar dilution method; format: functional; in short: as §2
Enterobacter cloacae [20] = assay: Antimicrobial activity against aac(6')-Ib-cr-negative Enterobacter cloacae GZ47 harboring qnrB and qnrS genes by agar dilution method; format: functional
Enterobacter cloacae [21] = assay: Antimicrobial activity against aac(6')-Ib-cr-negative Enterobacter cloacae SH39 harboring GyrA S83I, ParC S80I mutant, wild-type GyrB and qnrA genes by agar dilution method; format: functional
Enterobacter cloacae [22] = assay: Antimicrobial activity against aac(6')-Ib-cr-negative Enterobacter cloacae FJ61T harboring qnrS gene by agar dilution method; format: functional
Enterobacter cloacae [23] = assay: Antimicrobial activity against aac(6')-Ib-cr-negative Enterobacter cloacae FJ67 harboring […] and qnrS genes by agar dilution method; format: functional
Enterobacter cloacae [24] = assay: Antimicrobial activity against aac(6')-Ib-cr-negative Enterobacter cloacae FJ61 harboring GyrA S83I, GyrA D87A, ParC S80I mutant, wild-type GyrB and qnrS genes by agar dilution method; format: functional
Escherichia coli [25] = assay: Antimicrobial activity against aac(6')-Ib-cr-negative Escherichia coli PU12 harboring GyrA S83L mutant, wild-type GyrB, ParC and qnrS genes by agar dilution method; format: functional; in short: as §1
Enterobacter cloacae [26] = assay: Antimicrobial activity against aac(6')-Ib-cr-negative Enterobacter cloacae FJ67T harboring qnrS gene by agar dilution method; format: functional
Klebsiella pneumoniae [27] = assay: Antimicrobial activity against aac(6')-Ib-cr-positive Klebsiella pneumoniae WH99T harboring qnrB gene by agar dilution method; format: functional
In short: (§3)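 Transconjugants were made by conjugating a qnr/aac(6')-Ib-cr donor with azide-resistant E. coli J53. Selection used Trypticase soy agar with sodium azide 150 µg/ml and sulfamethoxazole 180 µg/ml. […] MICs were read by CLSI agar dilution (M7-A7) and interpreted per M100-S17.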

Enterobacter cloacae [28] = assay: Antimicrobial activity against aac(6')-Ib-cr-positive Enterobacter cloacae FJ63 harboring GyrA S83I, GyrA D87A, ParC S80I mutant, wild-type GyrB and qnrS genes by agar dilution method; format: functional
Enterobacter cloacae [29] = assay: Antimicrobial activity against aac(6')-Ib-cr-negative Enterobacter cloacae SH39T harboring qnrA gene by agar dilution method; format: functional
Escherichia coli [30] = assay: Antimicrobial activity against aac(6')-Ib-cr-positive Escherichia coli FJ3 harboring GyrA S83L, ParC S80R mutant, wild-type GyrB and qnrB genes by agar dilution method; format: functional; in short: as §1
Klebsiella pneumoniae [31] = assay: Antimicrobial activity against aac(6')-Ib-cr-positive Klebsiella pneumoniae JN132T harboring qnrB gene by agar dilution method; format: functional; in short: as §3
Citrobacter freundii [32] = assay: Antimicrobial activity against aac(6')-Ib-cr-negative Citrobacter freundii JN64 harboring GyrA T83I, wild-type ParC, GyrB and qnrA genes by agar dilution method; format: functional; in short: as §1
Klebsiella pneumoniae [33] = assay: Antimicrobial activity against aac(6')-Ib-cr-positive Klebsiella pneumoniae JN132 harboring GyrA S83I, ParC S80I mutant, wild-type GyrB and qnrB genes by agar dilution method; format: functional; in short: as §2
Klebsiella pneumoniae [34] = assay: Antimicrobial activity against aac(6')-Ib-cr-positive Klebsiella pneumoniae JN41T harboring qnrB gene by agar dilution method; format: functional; in short: as §3
Citrobacter freundii [35] = assay: Antimicrobial activity against aac(6')-Ib-cr-positive Citrobacter freundii PU55 harboring GyrA T83I, ParC S80I mutant, wild-type GyrB, qnrA genes by agar dilution method; format: functional; in short: as §1
Citrobacter freundii [36] = assay: Antimicrobial activity against aac(6')-Ib-cr-positive Citrobacter freundii PU55T harboring wild-type GyrA, ParC, GyrB and qnrA genes by agar dilution method
Enterobacter cloacae [37] = assay: Antimicrobial activity against aac(6')-Ib-cr-negative Enterobacter cloacae WH42T harboring qnrA gene by agar dilution method; format: functional
Klebsiella pneumoniae [38] = assay: Antimicrobial activity against aac(6')-Ib-cr-positive Klebsiella pneumoniae WH99 harboring wild-type GyrA, ParC, GyrB and qnrB genes by agar dilution method; format: functional; in short: as §2
Escherichia coli [39] = assay: Antimicrobial activity against aac(6')-Ib-cr-negative Escherichia coli PU12T harboring wild-type GyrA, GyrB, ParC and qnrS genes by agar dilution method; format: functional; in short: as §1

C[C@H]1COc2c(N3CCN(C)CC3)c(F)cc3c(=O)c(C(=O)O)cn1c23.C[C@H]1COc2c(N3CCN(C)CC3)c(F)cc3c(=O)c(C(=O)O)cn1c23.O [LEVOFLOXACIN]
MIC (Enterobacter cloacae [1]): 0.5 µg/mL | MIC (Citrobacter freundii [2]): 2 µg/mL | MIC (Enterobacter cloacae [3]): 2 µg/mL | MIC (Klebsiella pneumoniae [4]): 0.25 µg/mL | MIC (Citrobacter freundii [5]): 0.5 µg/mL | MIC (Enterobacter cloacae [6]): 0.25 µg/mL | MIC (Escherichia coli [7]): 0.25 µg/mL | MIC (Enterobacter cloacae [8]): 0.25 µg/mL | MIC (Klebsiella pneumoniae [9]): > 32 µg/mL | MIC (Klebsiella pneumoniae [10]): > 32 µg/mL | MIC (Citrobacter freundii [11]): 0.5 µg/mL | MIC (Klebsiella pneumoniae [12]): 0.25 µg/mL | MIC (Enterobacter cloacae [13]): 0.5 µg/mL | MIC (Citrobacter freundii [14]): 0.25 µg/mL | MIC (Citrobacter freundii [15]): 4 µg/mL | MIC (Citrobacter freundii [16]): 16 µg/mL | MIC (Citrobacter freundii [17]): 0.25 µg/mL | MIC (Klebsiella pneumoniae [18]): > 32 µg/mL | MIC (Klebsiella pneumoniae [19]): 32 µg/mL | MIC (Enterobacter cloacae [20]): 2 µg/mL | MIC (Enterobacter cloacae [21]): 32 µg/mL | MIC (Enterobacter cloacae [22]): 0.5 µg/mL | MIC (Enterobacter cloacae [23]): 8 µg/mL | MIC (Enterobacter cloacae [24]): > 32 µg/mL | MIC (Escherichia coli [25]): 4 µg/mL | MIC (Enterobacter cloacae [26]): 1 µg/mL | MIC (Klebsiella pneumoniae [27]): 0.25 µg/mL | MIC (Enterobacter cloacae [28]): > 32 µg/mL | MIC (Enterobacter cloacae [29]): 0.5 µg/mL | MIC (Escherichia coli [30]): 4 µg/mL | MIC (Klebsiella pneumoniae [31]): 0.25 µg/mL | MIC (Citrobacter freundii [32]): 8 µg/mL | MIC (Klebsiella pneumoniae [33]): 8 µg/mL | MIC (Klebsiella pneumoniae [34]): 0.25 µg/mL | MIC (Citrobacter freundii [35]): 32 µg/mL | MIC (Citrobacter freundii [36]): 0.25 µg/mL | MIC (Enterobacter cloacae [37]): 0.25 µg/mL

CO/N=C(\C(=O)N[C@@H]1C(=O)N2C(C(=O)[O-])=C(C[N+]3(C)CCCC3)CS[C@H]12)c1csc(N)n1
MIC (Citrobacter freundii [2]): 0.25 µg/mL (≈ 0.52 µM) | MIC (Escherichia coli [7]): 4 µg/mL (≈ 8.32 µM) | MIC (Klebsiella pneumoniae [9]): 2 µg/mL (≈ 4.16 µM) | MIC (Citrobacter freundii [11]): 4 µg/mL (≈ 8.32 µM) | MIC (Citrobacter freundii [14]): 1 µg/mL (≈ 2.08 µM) | MIC (Klebsiella pneumoniae [18]): 1 µg/mL (≈ 2.08 µM) | MIC (Klebsiella pneumoniae [19]): 0.5 µg/mL (≈ 1.04 µM) | MIC (Escherichia coli [25]): 2 µg/mL (≈ 4.16 µM) | MIC (Klebsiella pneumoniae [27]): 1 µg/mL (≈ 2.08 µM) | MIC (Escherichia coli [30]): 8 µg/mL (≈ 16.6 µM) | MIC (Klebsiella pneumoniae [31]): 2 µg/mL (≈ 4.16 µM) | MIC (Klebsiella pneumoniae [33]): 2 µg/mL (≈ 4.16 µM) | MIC (Klebsiella pneumoniae [34]): 1 µg/mL (≈ 2.08 µM) | MIC (Citrobacter freundii [35]): 1 µg/mL (≈ 2.08 µM) | MIC (Klebsiella pneumoniae [38]): 2 µg/mL (≈ 4.16 µM) | MIC (Escherichia coli [39]): 2 µg/mL (≈ 4.16 µM)
